Calls of active or inactive are those of the source. The rule behind the calls is not given here.
How the values were obtained:
[1] = Drug metabolism in human THP-1 cells assessed as half time for compound hydrolysis to 2-(5-(2-Chlorobenzyl)-2-oxo-1,3,4-oxadiazol-3(2H)-yl)acetic acid at 100 uM by RP-HPLC analysis; assay type: ADME, cell-based
Method in brief: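 PMA-differentiated THP-1 cells lysed in RIPA buffer. Compound added to lysate at 100 μM final (from 10 mM DMSO stock) at 37 °C. Aliquots at intervals deproteinized with CH3CN/0.1% TFA and quantified by RP-HPLC against standards. Pseudo-first-order t1/2 from exponential decay fit; three experiments.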

[2] = Drug metabolism in human serum assessed as half time for compound hydrolysis to 2-(5-(2-Chlorobenzyl)-2-oxo-1,3,4-oxadiazol-3(2H)-yl)acetic acid at 100 uM by RP-HPLC analysis; assay type: ADME, cell-free
Method in brief: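 Compound at 100 μM final (from 10 mM DMSO stock) in human male AB serum held at 37 °C. Aliquots at intervals deproteinized with CH3CN/0.1% TFA, centrifuged, filtered and analysed by RP-HPLC against calibration standards. Pseudo-first-order t1/2 from exponential decay fit; three experiments.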

Rattus norvegicus [3] = test: Antiinflammatory activity against high fat diet fed-induced metaflammation Wistar rat model assessed as reduction in HFD-induced anthropometric alterations by measuring reduction in abdominal fat deposition at 20 mg/kg/day, ip administered for 4 weeks; assay type: functional, organism-based
Method in brief: (§1)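 Male Wistar rats on high-fat diet (60% kcal fat) or standard diet for 12 weeks; 20 mg/kg/day i.p. or vehicle (saline, 2% DMSO, 5% Cremophor-EL) over the last 28 days. Body weight recorded weekly. After sacrifice, abdominal, epididymal, retroperitoneal and perirenal fat, liver and heart excised and weighed. Cardiac somatic index = heart weight/body weight ×100. n=6–7 per group.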

Rattus norvegicus [4] = test: Antiinflammatory activity against high fat diet fed-induced metaflammation Wistar rat model assessed as reduction in HFD-induced anthropometric alterations by measuring reduction in epididymal fat deposition at 20 mg/kg/day, ip administered for 4 weeks; assay type: functional, organism-based; method in brief: as §1
Rattus norvegicus [5] = test: Antiinflammatory activity against high fat diet fed-induced metaflammation Wistar rat model assessed as reduction in HFD-induced metabolic alterations by measuring reduction in LDL cholesterol level in plasma at 20 mg/kg/day, ip administered for 4 weeks; assay type: functional, organism-based
Method in brief: (§2)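 Rats fed HFD or SD for 12 weeks, dosed 20 mg/kg/day i.p. in saline/2% DMSO/5% Cremophor-EL during the final 28 days. Serum obtained after sacrifice by centrifuging blood at 2000 x g, 10 min, 4 °C. Glucose read by glucometer; total, HDL and LDL cholesterol and triglycerides measured with commercial kits. n=6–7 per group.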

Rattus norvegicus [6] = test: Antiinflammatory activity against high fat diet fed-induced metaflammation Wistar rat model assessed as reduction in HFD-induced metabolic alterations by measuring increase in HDL cholesterol level in plasma at 20 mg/kg/day, ip administered for 4 weeks; assay type: functional, organism-based; method in brief: as §2
[7] = Effect on glyco-metabolic profile in standard diet fed Wistar rat assessed as effect on triglyceride level in plasma at 20 mg/kg/day, ip administered for 4 weeks; assay type: toxicity, organism-based; conditions: in vivo, 672 h; method in brief: as §2
Rattus norvegicus [8] = test: Antiinflammatory activity against high fat diet fed-induced metaflammation Wistar rat model assessed as reduction in serum IL-1 beta level at 20 mg/kg/day, ip administered for 4 weeks by ELISA; assay type: functional, organism-based
Method in brief: (§3)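 Male Wistar rats on HFD or SD for 12 weeks received 20 mg/kg/day i.p. (saline, 2% DMSO, 5% Cremophor-EL) or vehicle for the last 28 days. Circulating IL-1β, TNF-α, BNP and Gal-3 quantified by ELISA in blood collected after sacrifice. n=6–7 per group.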

Rattus norvegicus [9] = test: Antiinflammatory activity against high fat diet fed-induced metaflammation Wistar rat model assessed as reduction in serum TNF-alpha level at 20 mg/kg/day, ip administered for 4 weeks by ELISA; assay type: functional, organism-based; method in brief: as §3
[10] = Effect on IL-1 beta level in standard diet fed Wistar rat serum at 20 mg/kg/day, ip administered for 4 weeks by ELISA; assay type: toxicity, organism-based; conditions: in vivo, 672 h; method in brief: as §3
[11] = Effect on TNF-alpha level in standard diet fed Wistar rat serum at 20 mg/kg/day, ip administered for 4 weeks by ELISA; assay type: toxicity, organism-based; conditions: in vivo, 672 h; method in brief: as §3
[12] = Effect on BNP level in standard diet fed Wistar rat plasma at 20 mg/kg/day, ip administered for 4 weeks; assay type: toxicity, organism-based; conditions: in vivo, 672 h; method in brief: as §3
Rattus norvegicus [13] = test: (§4) Cardioprotective activity against myocardial ischemia/reperfusion injury-induced contractile impairment and standard diet fed Wistar rat model assessed as developed LVP recovery at 20 mg/kg/day, ip administered for 4 weeks followed by excised heart exposed to global ischemia for 30 mins and reperfusion for 120 mins and measured at the end of reperfusion (reference value: 43 +/-7 mmHg); assay type: functional
Rattus norvegicus [14] = test: as §4, with “high fat” for “standard”, “fed obese” for “fed”, “left ventricular end diastolic pressure” for “developed LVP recovery”, “27 +/-1” for “43 +/-7”; assay type: functional
Rattus norvegicus [15] = test: (§5) Cardioprotective activity against ischemia/reperfusion-induced myocardial injury and standard diet fed Wistar rat model assessed as infarct size at 20 mg/kg/day, ip administered for 4 weeks followed by excised heart exposed to global ischemia for 30 mins and reperfusion for 120 mins and measured at the end of reperfusion by nitroblue tetrazolium staining based analysis (Rvb ~ 62+/-2%); assay type: functional; conditions: 672 h
Method in brief: (§6)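 Hearts from HFD or SD rats (20 mg/kg/day i.p., last 28 days) Langendorff-perfused (KH buffer, 37 °C, 12 ml/min). After 40 min stabilization they underwent 30 min global ischemia and 120 min reperfusion. The LV was stained; unstained necrotic and stained viable tissue separated and weighed. Infarct size expressed as % of LV mass. n=6–7.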

Rattus norvegicus [16] = test: as §5, with “high” for “standard”, “fed obese” for “fed”, “70+/-1%)” for “62+/-2%)”; assay type: functional; conditions: 672 h; method in brief: as §6
Rattus norvegicus [17] = test: (§7) Inhibition of ischemia/reperfusion-induced inflammation in ischemia/reperfusion-induced myocardial injury and standard diet fed Wistar rat model assessed as decrease in cardiac TNF-alpha level at 20 mg/kg/day, ip administered for 4 weeks followed by excised heart exposed to global ischemia for 30 mins and reperfusion for 120 mins by ELISA; assay type: functional, organism-based
Method in brief: (§8)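 Male Wistar rats on standard or 60% kcal fat diet for 12 weeks; last 28 days i.p. 20 mg/kg/day in saline with 2% DMSO and 5% Cremophor-EL, or vehicle. Hearts perfused by Langendorff with KH buffer at 12 ml/min, 37°C, then 40 min stabilization, 30 min global no-flow ischemia and 120 min reperfusion. Cytokines measured in LV tissue; n=6–7 per group.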

Rattus norvegicus [18] = test: as §7, with “high fat” for “standard”, “fed obese” for “fed”, “IL-1 beta” for “TNF-alpha”; assay type: functional, organism-based; method in brief: as §8
Rattus norvegicus [19] = test: as §7, with “high fat” for “standard”, “fed obese” for “fed”; assay type: functional, organism-based; method in brief: as §8
Rattus norvegicus [20] = test: as §7, with “oxidative stress” for “inflammation”, “high fat” for “standard”, “fed obese” for “fed”, “MDA” for “TNF-alpha”, “TBARS assay” for “ELISA”; assay type: functional, organism-based
Method in brief: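 Same rat diet, dosing and Langendorff ischemia/reperfusion protocol. LV homogenized 10% w/v in 0.9% KCl pH 7.4. Homogenate heated at 100 °C for 15 min with TCA and TBA plus butylated hydroxytoluene, centrifuged, and read at […]. MDA expressed as nmol/g heart tissue, compared with sham hearts perfused for 190 min.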

For CCOC(=O)Cn1nc(Cc2ccccc2Cl)oc1=O, the half-life at 100 µM [1] was 1.08 h, the half-life at 100 µM [2] was 4 h and the Activity (Rattus norvegicus [3]) was “Active”. For the same compound, the Activity (Rattus norvegicus [4]) was “Active”, the Activity (Rattus norvegicus [5]) was “Active” and the Activity (Rattus norvegicus [6]) was “Active”. For the same compound, the Activity [7] was “Non-Toxic”, the Activity (Rattus norvegicus [8]) was “Active” and the Activity (Rattus norvegicus [9]) was “Active”. The Activity [10] was “Non-Toxic”, the Activity [11] was “Non-Toxic” and the Activity [12] was “Non-Toxic”. The Activity (Rattus norvegicus [13]) was 80 mmHg, the Activity (Rattus norvegicus [14]) was 18 mmHg and the infarct size in vivo at 20 mg/kg/day (Rattus norvegicus [15]) was roughly 53%. The infarct size in vivo at 20 mg/kg/day (Rattus norvegicus [16]) was roughly 61%, the inhibition (Rattus norvegicus [17]) was “Active” and the inhibition (Rattus norvegicus [18]) was “Active”. The inhibition (Rattus norvegicus [19]) was “Active” and the inhibition (Rattus norvegicus [20]) was “Active”.

— ChEMBL document CHEMBL5335784, “Discovery of a novel 1,3,4-oxadiazol-2-one-based NLRP3 inhibitor as a pharmacological agent to mitigate cardiac and metabolic complications in an experimental model of diet-induced metaflammation” (Eur J Med Chem, 2023)
